Like-named read-outs stand apart in the source and are kept apart here.
Legend:
[1] = system: 2008 ovarian cancer cells; test: MTT cytotoxicity, 72 h; format: cell-based, human; details: read-out: IC50 (μM)±SD 2008, MTT test
How it was run: (§1)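 The 2008 and H157 cells were kept in RPMI-1640, and A375 cells in DMEM, each with 10% FCS, antibiotics and 2 mM glutamine, at 37 °C, 5% CO2. Cells (3–8×10^3/well) were exposed 72 h in triplicate, with DMSO at 0.5% final. MTT was added for 5 h, followed by SDS/0.01 M HCl overnight, then A570 relative to untreated wells. IC50 came from a 4-PL fit, means of ≥4 independent experiments.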

[2] = system: HCT‐15 colon cancer cells; test: MTT cytotoxicity, 72 h; format: cell-based, human; details: read-out: IC50 (μM)±SD HCT‐15, MTT test
[3] = system: PSN‐1 pancreatic cancer cells; test: MTT cytotoxicity, 72 h; format: cell-based, human; details: read-out: IC50 (μM)±SD PSN‐1, MTT test
[4] = system: MCF‐7 breast cancer cells; test: MTT cytotoxicity, 72 h; format: cell-based, human; details: read-out: IC50 (μM)±SD MCF‐7, MTT test
[5] = system: A375 melanoma cells; test: MTT cytotoxicity, 72 h; format: cell-based, human; details: read-out: IC50 (μM)±SD A375, MTT test
How it was run: as §1

[6] = system: A431 cervical carcinoma cells; test: MTT cytotoxicity, 72 h; format: cell-based, human; details: read-out: IC50 (μM)±SD A431, MTT test
[7] = system: H157 lung carcinoma cells; test: MTT cytotoxicity, 72 h; format: cell-based, human; details: read-out: IC50 (μM)±SD H157, MTT test
How it was run: as §1

[8] = system: H157 cells; test: Transmission electron microscopy; format: cell-based, human; details: 24 h, IC50 concentrations
How it was run: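 About 10^6 H157 cells were treated 24 h after seeding and incubated a further 24 h; untreated and auranofin-treated cells served as references. Cells were fixed in 1.5% glutaraldehyde in 0.2 M sodium cacodylate pH 7.4, post-fixed in 1% OsO4 and embedded in epoxy. Sections were 1 μm (toluidine blue) or 90 nm (uranyl acetate/lead citrate), imaged at 75 kV.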

[9] = system: H157 cells; test: Apoptosis induction; format: cell-based, human; details: 48 h, IC50 doses
[10] = system: H157 lung cancer cell spheroids; test: 3D spheroid cytotoxicity, acid phosphatase; format: cell-based, human; details: read-out: IC50 (μM)±SD H157 spheroids; 3D spheroids, 72 h, APH assay
How it was run: (§2)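 H157 or A2780 cells were seeded at 2.5×10^3 cells/well in round-bottom non-treated plates. The medium was phenol red-free RPMI-1640 with 10% FCS plus 20% methyl cellulose stock solution. Spheroids were exposed 72 h to increasing concentrations, with the compound added from DMSO to a final 0.5%. Viability was read by a modified acid phosphatase assay, and IC50 was fitted by a 4-parameter logistic model.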

[11] = system: A2780 ovarian cancer cell spheroids; test: 3D spheroid cytotoxicity, acid phosphatase; format: cell-based, human; details: read-out: IC50 (μM)±SD A2780 spheroids; 3D spheroids, 72 h, APH assay
How it was run: as §2

[12] = system: LoVo colon cancer cells; test: MTT cross-resistance, sensitive colon cells; format: cell-based, human; details: 72 h, read-out: IC50 (μM)±SD LoVo
How it was run: (§3)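 LoVo, LoVo MDR and LoVo-OXP cells were grown in F-12 HAM'S with 10% FCS, antibiotics and 2 mM glutamine at 37 °C, 5% CO2. LoVo-OXP had been selected over 17 months in increasing oxaliplatin. Cells (3–8×10^3/well) were exposed 72 h in triplicate, with DMSO at 0.5% final. MTT was added for 5 h, followed by SDS/0.01 M HCl overnight, then A570. IC50 came from a 4-PL fit over ≥4 experiments; RF = IC50 resistant/IC50 LoVo.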

[13] = system: LoVo MDR colon cancer cells; test: MTT cross-resistance, multi-drug resistant cells; format: cell-based, human
How it was run: as §3

[14] = system: A2780 ovarian adenocarcinoma cells; test: MTT cross-resistance, sensitive ovarian cells; format: cell-based; details: Homo sapiens, A2780, 72 h, read-out: IC50 (μM)±SD A2780
How it was run: (§4)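 A2780 and A2780 ADR cells were grown in RPMI-1640 with 10% FCS, antibiotics and 2 mM glutamine at 37 °C, 5% CO2. Cells (3–8×10^3/well) were given compound after 24 h and exposed 72 h in triplicate, with DMSO at 0.5% final. MTT was added for 5 h, followed by SDS/0.01 M HCl overnight, then A570 as % of untreated control. IC50 came from a 4-PL fit over ≥4 experiments; RF = IC50 A2780 ADR/IC50 A2780.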

[15] = system: A2780 ADR ovarian cancer cells; test: MTT cross-resistance, multi-drug resistant ovarian cells; format: cell-based, human
How it was run: as §4

[16] = system: LoVo‐OXP colon cancer cells; test: MTT cross-resistance, oxaliplatin-resistant cells; format: cell-based, human
How it was run: as §3

[17] = system: LoVo‐OXP colon cancer cells; details: as previously reported; cited from earlier work
[18] = RF=IC50 resistant cells/IC50 sensitive cells

SMILES | IC50 [1] [µM] | IC50 [2] [µM] | IC50 [3] [µM] | IC50 [4] [µM] | IC50 [5] [µM] | IC50 [6] [µM] | IC50 [7] [µM] | other results
CC(=O)OC[C@H]1O[C@@H]([S-])[C@H](OC(C)=O)[C@@H](OC(C)=O)[C@@H]1OC(C)=O.CCP(CC)CC.[Au+] [Auranofin, 2,3,4,6‐tetra‐o‐acetyl‐ L‐thio‐β‐D‐glyco‐pyranosato ‐S‐(triethyl‐phosphine) gold(I)] | 1 ± 0.2 | 0.1 ± 0.02 | 1 ± 0.4 | 0.9 ± 0.3 | 2.3 ± 1 | 2 ± 0.8 | 1.6 ± 0.3 | mitochondrial morphology (TEM) [8]: dramatic swelling of the mitochondria; apoptosis, cellular morphological changes (Hoechst 33258) [9]: brightly stained nuclei and morphological features typical of cells undergoing apoptosis
N.N.[Cl][Pt][Cl] [Cisplatin] | 2.2 ± 1.3 | 11.3 ± 1.5 | 12.1 ± 2.9 | 8.8 ± 1 | 3.1 ± 0.4 | 1.4 ± 0.3 | 5.9 ± 1.1 | IC50 [10]: 52.5 ± 1.3 µM; IC50 [11]: 74.2 ± 8.9 µM
COc1cccc2c1C(=O)c1c(O)c3c(c(O)c1C2=O)C[C@@](O)(C(=O)CO)C[C@@H]3O[C@H]1C[C@H](N)[C@H](O)[C@H](C)O1 [Doxorubicin] |  |  |  |  |  |  |  | IC50 ([12]; Homo sapiens, LoVo): 1.1 ± 0.2 µM; IC50 ([13]; Homo sapiens, LoVo, 72 h, read-out: IC50 (μM)±SD LoVo MDR): 19.2 ± 2.3 µM; RF (LoVo MDR/LoVo) [13, 18]: 17.5 –; IC50 [14]: 0.01 ± 0.001 µM; IC50 ([15]; Homo sapiens, A2780 ADR, 72 h, read-out: IC50 (μM)±SD A2780 ADR): 0.16 ± 0.03 µM; RF (A2780 ADR/A2780) [15, 18]: 16.0 –
O=C(O)C(=O)O.[NH-][C@@H]1CCCC[C@H]1[NH-].[Pt+2] [oxaliplatin] |  |  |  |  |  |  |  | IC50 ([12]; MTT test): 1.1 ± 0.6 µM; RF (LoVo‐OXP/LoVo) [16, 18]: ND 13.0; IC50 ([16]; read-out: IC50 (μM)±SD LoVo‐OXP, 72 h, MTT test): 14.3 µM; resistance of LoVo OXP cells vs parental cells [17]: about 13 fold

From paper PMC10092581 (Chemistry (Weinheim an Der Bergstrasse, Germany), 2022)
